The text below walks through data of ChEMBL document CHEMBL3286389, “Targeting class A and C serine β-lactamases with a broad-spectrum boronic acid derivative” (J Med Chem, 2014).

A short description of test [1]: Competitive inhibition of wild type beta-lactamase TEM-1 (unknown origin) expressed in Escherichia coli using 6-beta-furylacryloylamido-penicillanic acid as substrate by spectrophotometry. An outline of the steps:
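TEM-1, purified. Reactions started by 0.3 nM enzyme in the AmpC assay buffer (50 mM Tris pH 7.0). FAP substrate, absorbance change at 340 nm. Inhibitor stocks were 50 mM in DMSO, diluted in phosphate pH 7. Ki from comparison of progress curves with and without inhibitor.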

Test [2] in a line: Competitive inhibition of Escherichia coli beta-lactamase AmpC using nitrocefin as substrate by UV-Vis spectrophotometry. An outline of the steps: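 Pinacol esters were tested uncleaved and hydrolysed to free acid in 50 mM phosphate pH 7.4. Ki derived from IC50 plots assuming competitive inhibition.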
The nature of test [3]: Competitive inhibition of Escherichia coli beta-lactamase AmpC N289A mutant using nitrocefin as substrate by UV-Vis spectrophotometry.

Consider `O=C(Cc1cccs1)N[C@H](B(O)O)c1cccc(C(=O)O)c1`, for which the Ki in test [1] was 64 nM; in test [2], 1 nM. In test [2], `CC(=O)/C=C/c1c(B(O)O)sc2ccccc12` registered an inhibitory constant (Ki) of 240 nM. With `O=C(O)/C=C/c1c(B(O)O)sc2ccccc12`, the Ki in test [3] was 50 nM; in test [2], 90 nM.

In turn, `OB(O)c1cc2ccccc2s1` yielded a Ki in test [1] of 50000 nM.

As usually defined, the Ki is the dissociation constant of the complex between target and ligand, obtained from inhibition or displacement. Read a high Ki as weaker binding.
